Tested on: MS2 coat protein
Test: apparent Kd, MS2 coat protein; higher = weaker binding; RNA-MaP array; FMN 200 µM where present
Summary of the method: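 Binding was read on Illumina sequencing-chip clusters where stalled E. coli RNA polymerase had transcribed each design. A titration of SNAP-549-labelled MS2 coat protein began at 0.7 or 1.5 nM and doubled to 3 µM, once without ligand and once with constant ligand, in 100 mM Tris-HCl pH 7.5, 80 mM KCl, 4 mM MgCl2, BSA, DTT, yeast tRNA and Tween-20. The apparent Kd is the median of filtered per-cluster binding-curve fits, based on green signal normalised to red-channel RNA signal and control-cluster median Fmax.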

[1] = designed as: ON switch for flavin mononucleotide, no ligand
[2] = ligand present: flavin mononucleotide, designed as: ON switch for flavin mononucleotide
[3] = designed as: OFF switch for flavin mononucleotide, no ligand
[4] = ligand present: flavin mononucleotide, designed as: OFF switch for flavin mononucleotide

Sequence	apparent Kd [1]	apparent Kd [2]	apparent Kd [3]	apparent Kd [4]
UAAUAUAUACAAGGAUAUCAAUUAUAUACACAUCCUACAUGAGGAUCACCCAUGUUUUAUUUUUUUGAGAAGGUGUAUUGUCGG	20.4 nM	29.1 nM		
CGAUAUGAUGCAGGAUAUCUAUCUUGAAUGAGGAGAGAAGGGCAAACCGAGACAUAAGCCUUAUUACAUGAGGAUCACCCAUGU			10.4 nM	9.38 nM
GGAUCACAAAGUGAUCCAAUACGAACAUGAGGAUCACCCAUGUAGGAUAUGCUACUCAAAGAGUAGCAGAAGGACAUGUGCCUU			35.4 nM	296 nM
CUACAUGAGGAUCACCCAUGUGCACACCGGAUCGGUAUGCGCAGAAGGGCCAUGGAGAAAGCCAGGCAGGAUAUGCAAAGGGCU	258 nM	176 nM		
GUAGCAUACCGAGGAUAUUCAGGGCGUGGAUAUACAUGAGGAUCACCCAUGUGGCGGAAGCCUAGGGAGAAGGCGGGAUGCUAC	22.3 nM	15.5 nM		
GCUUGUGGGCAAGGAUAUCCUACGUUGUUCUGGUUCGUGUCUGUCACAUGAGGAUCACCCAUGUGGGAGAAGGUGCAUUUGGUG			19.7 nM	17.1 nM
AGCUGGUGACAGCAAGAAAGUUCACAUGAGGAUCACCCAUGUAGAAGGCUGUACGGUUACCGUACAGAGGAUAUACAUAGAAAG			19.9 nM	31.5 nM
AUCAGCUCGUCAGGAUAUACGUCACUGCGUUAGCAGUGUGGUAAGAUCACAUGAGGAUCACCCAUGUAGAAGGGACGAGCUGAU			13.8 nM	263 nM
AUUAAGCAGCAGGAUAUAAGUAUCUAAAGGUGGUUAGAAGGGCUGACAUGAGGAUCACCCAUGUGCUCUUCGUG			15.7 nM	21.1 nM
UUUGGGUGGCUGGAGGAUAUCCUUGUUGUUACAUGAGGAUCACCCAUGUGCCGCGCGGUUCGCGAGGAGAAGGCUGGCGGCCGUU	331 nM	61.3 nM		
UGAAAUCAUGUAGGAUAUGCAUGGCGAAGCUACGCAGAAGGACAUGAGGAUCACCCAUGUUCUAGCUACCGGAUACGGUGGCAA			23.1 nM	116 nM
ACAUGAGGAUCACCCAUGUUAAGCGAGGAUAUUUGACUGCACAUGAGGUUCGCCCAUGUCCUGCCGAAGAAGGUGCGAAUAAUU	54.2 nM	17.6 nM		
UUUCUUGAUGUCAGGAUAUCGGGCACAAAAUCUAACGAGAAGGGACAUGAGGAUCACCCAUGUACGUUUUUGGG			92.9 nM	249 nM
CGUAUAUGGGAGAAGGCAUGUUCCAAAGGGCCAUGAGGAUAUCCUAAGUGUACGCUUUGCGACAUGAGGAUCACCCAUGUAGCA	8.95 nM	6.34 nM		
GGAUCAGAUGAGGAUAUUCGUUGUAUAACAACAGGAGAAGGCAUCACAUGAGGAUCACCCAUGUUCUACCUUCC			14.1 nM	15.8 nM
UUUAAGGAAGGAUAUACAAUAUAAAUAAUAUCCUCAUUAUUACAUGAGGAUCACCCAUGUAGAAGGUCCAAUUU			118 nM	368 nM
UGUCGGAGCAGAGGAUAUUACAUGAGGAUCACCCAUGUAUGAACCAAUAGCUGGAAACACCAAUGUAAGAAGGCUGCUCCGACA			19.8 nM	146 nM
AGCUAAGAGUUAAUUGUGACAGUGAGAAGGCAAUAGUUUGUGACCGACAUGAGGAUCACCCAUGUUGAGGAUAUCACUAGCUAC			6.83 nM	19.4 nM
UAUAAUAUUAUAGGAUAUGGAUACGAUACGUAUCCAGAAGGGUGAUUAUAAUAUAAUCUAUACAUGAGGAUCACCCAUGUUUAU	228 nM	98 nM		
AAUAACAGAGGAUAUACUAUUUUAUGUGUUUAUUGUUUUGAACAUGAGGAUCACCCAUGUAGAAGGCUGAAUAA			24.6 nM	26.1 nM
